Screening data: PubChem BioAssay, The Scripps Research Institute Molecular Screening Center
Rows were chosen to be rich in hits. Some 1.8% of all compounds tested hit in one or more screens of this group.
M4 PAM = CHRM4 positive allosteric modulation; P08173; CHO-K1 hM4/Gqi5, Fluo-8 calcium fluorescence, ACh EC20; 0% = ACh EC20, 100% = maximal ACh; activation, % at 3 µM; 360,000 compounds, 0.4% hits;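 active = activation above its plate's cutoff, the mean activation of sample wells plus 3 SD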
Target sequence (P08173 whole entry, looked up): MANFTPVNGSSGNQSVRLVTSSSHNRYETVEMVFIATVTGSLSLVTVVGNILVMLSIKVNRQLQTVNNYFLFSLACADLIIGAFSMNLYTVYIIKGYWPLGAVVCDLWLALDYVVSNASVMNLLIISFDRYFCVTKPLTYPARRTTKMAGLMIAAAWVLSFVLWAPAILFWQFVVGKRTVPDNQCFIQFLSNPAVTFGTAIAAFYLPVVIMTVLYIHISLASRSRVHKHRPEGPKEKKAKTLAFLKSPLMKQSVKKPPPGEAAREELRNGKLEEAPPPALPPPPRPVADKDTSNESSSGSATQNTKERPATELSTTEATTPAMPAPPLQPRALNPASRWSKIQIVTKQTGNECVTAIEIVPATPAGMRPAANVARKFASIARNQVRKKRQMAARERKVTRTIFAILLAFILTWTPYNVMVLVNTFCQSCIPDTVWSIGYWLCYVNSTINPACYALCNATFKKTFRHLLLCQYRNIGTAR
M4 antag = CHRM4 antagonism in calcium assay; P08173; 360,000 compounds, 0.73% hits; AID 624125; CHO-hM4 cells, ACh EC80, Fluo-8 calcium fluorescence; inhibition, % at 3 µM;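 active = inhibition above its plate's cutoff, the mean inhibition of sample wells plus 3 SD, cut at about 27% in these data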;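 note: 0% = acetylcholine EC80 with DMSO and 100% = DMSO without agonist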
M5 ag = agonists of human muscarinic M5 receptor (CHRM5); CHO-K1 hM5 cells, Fluo-8 calcium fluorescence; 0% DMSO wells, 100% maximal acetylcholine response; 360,000 compounds, 0.19% hits; P08912; activation, % at 3 µM; AID 624037;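 active = activation above the run's mean over test compounds plus 3 SD, cut at about 23% in these data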;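 note: signal is peak over basal fluorescence ratio across the kinetic read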
CHRM5 antagonist = blocks acetylcholine activation of human M5 receptor; P08912; AID 624040; 360,000 compounds, 0.59% hits; inhibition, % at 3 µM; CHO-hM5 cells, Fluo-8 calcium fluorescence, ACh EC80;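 active = inhibition above a per-plate cutoff, the mean of that plate's test compounds plus 3 SD, cut at about 27% in these data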;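 note: 0% = acetylcholine EC80 with DMSO and 100% = DMSO without agonist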
CHRM5 PAM = potentiates acetylcholine response at human M5 receptor | 360,000 compounds, 0.3% hits | CHO-K1 hM5, Fluo-8 calcium, ACh EC20 PAM; 0% = ACh EC20, 100% = ACh EC100 | P08912 | activation, % at 3 µM;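 active = activation above the run cutoff, the mean activation of all test compounds plus 3 SD, cut at about 18% in these data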
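Assay system – human M5 receptor in CHO-K1 cells · Read-out – % activation, ACh-normalized · Technique – Fluo-8 calcium fluorescence · Dosing – single-point, 3 µM nominal · Incubation – Fluo-8 loading 80 min at 37 °C plus 30 min room temperature · Repeats – singlicate, one well per test compound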
M4 ag = CHRM4 agonism in calcium assay; P08173; CHO-K1 hM4/Gqi5, Fluo-8 calcium fluorescence; vehicle 0%, full acetylcholine response 100%; activation, % at 3 µM; 360,000 compounds, 0.14% hits; AID 624127;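 active = activation above the run mean over all test wells plus 3 SD, cut at about 32% in these data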;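 note: peak over basal fluorescence ratio per well then scaled between controls; 0% = DMSO wells and 100% = acetylcholine at EC100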
* marks the source's active call; other numbers are inactive results; . = no result given; ! = not confirmed by another sample.

SMILES	M4 PAM	M4 antag	M5 ag	CHRM5 antagonist	CHRM5 PAM	M4 ag
NS(=O)(=O)c1ccc(CCNC(=O)c2cc(-c3cccs3)nc3ccccc23)cc1	-14.6	15.7	-0.3	9.3	-12.9	16.8
NC(=O)C1CC(=O)N(c2ccc(OCc3ccc(Cl)c(Cl)c3)cc2)C1 (stereo not given)	-6.2	9.5	9.4	28.4*	-13.5	16.3
O=C(c1ccc2c(c1)OCO2)C1CCCN(Cc2ccc(OC(F)F)cc2)C1 (stereo not given)	-15.3	33.5*	-5.8	6.0	-14.1	8.9
COc1ccc(CN(C)C(=O)c2ccc(NS(=O)(=O)c3ccc(F)cc3)cc2)c(OC)c1	-9.0	13.3	0.5	2.9	-9.0	3.4
CC(=O)NNC(=S)NC(=O)C(c1ccccc1)c1ccccc1	5.3	3.5	6.1	-4.2	9.0	16.3
COC(=O)c1cc(S(=O)(=O)Nc2ccc(C)cn2)c[nH]1	-4.1	3.5	-1.4	27.4*	-4.8	0.4
CN1C2CC(OC(=O)C(CO)c3ccccc3)CC1C1OC12 (stereo not given)	-17.1	98.9*	.	.	.	0.7
O=C(CSC1=Nc2ccccc2C2CC=NN12)Nc1ccc2c(c1)OCO2 (stereo not given)	-6.9	9.8	1.3	9.3	0.2	0.3
CC1(c2ccc(Cl)cc2)NC(=O)CS1 (stereo not given)	4.0	-0.2	-2.6	1.7	-0.9	0.1
O=C(NCCCN1CCOCC1)c1ccc2c(=O)n(Cc3cccc(Br)c3)c(=S)[nH]c2c1	-1.1	4.5	0.4	14.4	1.5	2.7
COCCNc1nc(NCc2ccccc2)nc2ccsc12	-14.9	99.7*	82.1*	96.9*	-22.3	142.4*
Cc1ccc2nc(COC(=O)c3cccnc3Cl)cc(=O)n2c1	2.9	-13.1	1.0	0.1	-3.0	0.7
CCOC(=O)/C=C/C(=O)Nc1ccccc1C(=O)NC1CCCCC1	-0.1	-4.2	0.7	-2.2	-0.7	1.2
COCCNC(=O)c1cccc(OC2CCN(Cc3ccc(C(=O)OC)cc3)CC2)c1	-15.5	60.4*	-23.5	25.4	-29.5	-0.3
Cc1ccc(C(=O)c2sc3nc4c(cc3c2N)CCC4)cc1	21.2*	-6.3	-1.0	-3.7	5.3	1.2
CCN(CC)CCCCN1c2ccccc2Sc2ccccc21	-17.3	73.1*	-4.5	88.5*	-22.5	9.9
COc1ccc2c(c1)N(C[C@H](C)CN(C)C)c1ccccc1S2	-17.3	54.0*	0.2	60.3*	-18.9	9.0
Cc1ccc(S(=O)(=O)N(C)C)cc1NC(=O)c1cc(-c2ccncc2)nc2ccccc12	-7.2	-11.6	2.8	9.5	-23.9	16.0
CCC(C)NC(=O)c1cnn2c(C)c3c(nc12)CCCC3 (stereo not given)	38.5*	18.2	-5.1	-1.0	-3.4	-2.3
CCN1C(=O)[C@H]2[C@@H](c3ccc(-c4ccccc4)cc3)N3CCCC[C@@]3(C(=O)OC)[C@H]2C1=O	24.2*	-5.9	4.9	2.9	6.3	13.8
CCN1C(=O)[C@@H]2Cc3c([nH]c4ccccc34)C(c3ccc(OC)cc3)N2C1=S (stereo not given in full)	-16.7	33.9*	-1.1	28.8*	-18.0	17.9
CN(CCOc1ccc(Cl)cc1)C(=O)c1cc(-c2ccco2)nc2ccccc12	-10.4	19.0	1.6	27.8*	-26.4	21.6
O=C(NCc1cc([N+](=O)[O-])ccc1O)c1cc(-c2ccncc2)nc2ccccc12	-11.3	9.8	1.0	4.6	-21.4	20.2
CC(=O)C1=CCC(c2cccc(Cl)c2)N(S(=O)(=O)c2ccc(C)cc2)C1 (stereo not given)	-13.0	-1.6	-3.9	0.7	-11.0	5.6
O=C1CC(c2ccc(F)cc2)Sc2ccccc2N1 (stereo not given)	14.4	11.4	-1.2	-3.9	0.9	-1.0
SMILES	M4 PAM	M4 antag	M5 ag	CHRM5 antagonist	CHRM5 PAM	M4 ag
CCC(c1nc2ccccc2[nH]1)n1c(=O)c(-c2cccnc2)nc2ccccc21 (stereo not given)	-1.9	13.4	0.3	2.3	2.2	-2.3
COc1ccc(-c2cccc(NC(=O)c3cccs3)c2)nn1	-5.4	7.2	0.1	-9.6	2.9	9.1
CC1Cc2ccccc2N1C(=O)CN1CCCCC1 (stereo not given)	-6.6	-2.2	-0.5	7.2	-6.6	17.0
COc1ccc(-n2ncc3c(Nc4cccc(C)c4)ncnc32)cc1	19.0*	-12.6	-1.5	-8.5	3.4	1.8
Cc1cc(-n2cccn2)ccc1CN1CCN(CC(C)C)C(CCO)C1 (stereo not given)	-40.8	55.3*	-18.0	-4.6	-4.3	0.4
Cc1ccc(NC(=O)C2CCN(S(=O)(=O)c3cc([N+](=O)[O-])ccc3Cl)CC2)nc1	-9.4	21.4	0.9	18.2	-20.6	15.9
Cn1nc(C(C)(C)C)cc1C(=O)N1CCCC(c2cc(C(=O)Nc3ccccc3Cl)no2)C1 (stereo not given)	-8.3	-9.3	0.6	8.1	-5.8	14.7
CN(C(=O)c1cccc(NC(=O)Cc2ccc(NC(=O)C3CCN(C(=O)C4CCCCC4)CC3)cc2)c1)C1CCCC1	3.6	-2.7	-1.1	-12.7	4.0	-0.9
CCCC(O)(CCN1CCOCC1)c1ccc(Cl)cc1 (stereo not given)	-40.4	21.6	-19.0	19.0	-30.4	0.7
O=C(O)c1cnn(-c2nc(-c3ccc(F)cc3)cs2)c1C(F)(F)F	23.4*	-6.0	-2.7	-6.4	4.1	-0.2
Cn1cc([N+](=O)[O-])c(C(=O)N/N=C/c2ccc3c(c2)OCO3)n1	3.0	6.8	0.1	5.7	-3.6	0.2
COc1cc(C2CC(=O)Nc3ccccc3S2)cc(OC)c1OC (stereo not given)	-22.8	34.6*	3.9	18.9	-14.8	18.1
CCc1ccc(N/C(SC)=C(/C#N)C(N)=O)cc1	3.4	-10.9	2.2	-4.8	-3.8	-1.0
CCCCNc1c(-c2ccc(SC3CCCCC3)c(OC)c2)nc2ccc(C)cn12	-5.4	35.3*!	4.2	7.9	-8.3	4.0
Cc1ccc(S(=O)(=O)N2CCN(C(=O)N3CCCCC3)CC2)c(C)c1	-1.8	0.8	2.7	16.6	-5.4	2.0
O=[N+]([O-])c1ccc2c(c1)C(N1CCN(CCO)CC1)Cc1ccc(F)cc1S2 (stereo not given)	-11.6	16.6	-3.1	1.0	-7.6	14.0
CC1CCCC(NC(=O)CN2CCN(S(=O)(=O)c3ccc(Br)s3)CC2)C1C (stereo not given)	-13.5	4.0	2.8	2.5	-6.4	6.9
CCN(CC)CCn1c2c(c(SCC(=O)Nc3ccc(C(C)C)cc3)nc1=O)CCCC2	13.6	-24.5	-8.2	1.6	-2.4	-0.2
CNS(=O)(=O)c1c(C)cc(C)c(N(C)S(=O)(=O)c2ccccc2)c1C	1.2	-1.8	-0.9	2.2	1.0	3.7
